An excerpt weighted towards active compounds, which were near 3.6% of everything screened.
GRIN3A LBD mod = binders of NR3A ligand-binding domain, primary screen, biophysical, differential scanning fluorimetry, uHTS. Glutamate receptor ionotropic, NMDA 3A (GRIN3A) ligand-binding domain. NR3A LBD differential scanning fluorimetry, Tm shift; 0% = protein alone, 100% = glycine-bound protein. Tm shift relative to glycine control, % at 25 µM. 340,000 tested, 2.5% active. AID 1259313, 2017;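 active = melting temperature shift of at least 10% of the positive control shift, at one fixed dose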
FID counter = compounds displacing fluorescent DNA intercalator, primary screen, artefact control for HCV NS3 helicase inhibitor project, biochemical, FID fluorescence | AID 1845, 2009 | DNA fluorescent intercalator displacement | 290,000 tested, 0.17% active | inhibition, % at 7.9 µM; in the data active = inhibition above about 37%;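 also: 0% = vehicle and 100% = reference compound; higher means more ethidium bromide displaced from hairpin DNA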
NS3 helicase inh = inhibitors of HCV NS3 helicase, primary screen, biochemical, Cy5 molecular beacon fluorescence. NS3 helicase DNA unwinding. inhibition, % at 10.9 µM. 290,000 tested, 0.56% active;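 active = inhibition above the mean of all tested compounds plus 3 SD, set per campaign, cut at about 35% in these data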;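 also: 0% = DMSO wells and 100% = thioflavine S control wells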
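System: HCV NS3 helicase fragment; control set: DMSO and thioflavine S; technique: Cy5 fluorescence at 0 and 60 min, beacon hairpin quenching; reagent: beacon DNA duplex substrate plus ATP; replicates: singlicate; schedule: 1 h reaction at 25 °C, ATP-initiated; medium: MOPS buffer pH 6.5 with MgCl2, DTT, Tween20, BSA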
EBNA-1 inhibitor = EBNA-1 DNA-binding inhibitors, primary screen, biochemical, fluorescence polarization | inhibition, % at 14.8 µM | 300,000 tested, 0.34% active | AID 1950, 2009; in the data active = inhibition above about 28%
ZTA DNA inh = blocks Epstein-Barr virus ZTA, an EBNA-1 counter-screen; inhibition, % at 11 µM; P03206; 320,000 tested, 0.15% active; ZTA-DNA binding, fluorescence polarization; in the data active = inhibition above about 33%
Target sequence (P03206 whole entry, looked up): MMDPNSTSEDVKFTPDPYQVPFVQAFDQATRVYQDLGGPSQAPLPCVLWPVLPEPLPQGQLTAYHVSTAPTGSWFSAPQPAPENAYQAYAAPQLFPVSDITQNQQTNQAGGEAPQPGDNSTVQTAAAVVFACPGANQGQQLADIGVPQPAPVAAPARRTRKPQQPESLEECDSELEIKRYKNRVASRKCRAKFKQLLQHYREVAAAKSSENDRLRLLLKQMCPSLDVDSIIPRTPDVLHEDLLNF
FGF22 binding = binders of human FGF22 protein, primary screen, FGF22 synaptogenesis inhibitor project, biophysical, thermal shift, single point. AID 651658, 2012. Fibroblast growth factor 22 (Homo sapiens), Q9HCT0. recombinant FGF22 thermal shift, SYPRO orange fluorescence; percent of sucrose octasulfate shift, DMSO zero. activity (Tm shift, normalised), % at 9.99 µM. 340,000 tested, 1.5% active;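 active = mean Tm shift, scaled 0 neutral to 100 positive control, at about 1.3% or above, every replicate too, limit read from the data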
Target sequence (Q9HCT0 whole entry, looked up): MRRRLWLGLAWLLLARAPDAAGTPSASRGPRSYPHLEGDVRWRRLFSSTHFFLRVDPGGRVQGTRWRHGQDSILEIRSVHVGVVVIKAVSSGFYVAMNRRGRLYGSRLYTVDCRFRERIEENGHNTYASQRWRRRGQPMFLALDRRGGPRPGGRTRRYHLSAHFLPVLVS
* = called active by the depositor; . = no result given.

SMILES	GRIN3A LBD mod	FID counter	NS3 helicase inh	EBNA-1 inhibitor	ZTA DNA inh	FGF22 binding
CC1(C)COC2(OC1)C(=O)N(CN1CCOCC1)c1ccccc12	-1	-3	0	-4	16	43*
CCN(c1ccccc1)S(=O)(=O)c1cc2c(cc1C)N(C)CCO2	2	-32	-5	-11	-16	43*
COCCNC(=O)C[C@H]1C[C@H]2c3cc(NC(=O)C4CCC4)ccc3O[C@H]2[C@H](CO)O1	.	.	.	.	.	0
COc1cccc(NC(=O)N(C)C[C@H]2Oc3cc(C#Cc4ccccc4)ccc3S(=O)(=O)N([C@H](C)CO)C[C@@H]2C)c1	.	.	.	.	.	0
O=C(Nc1ccc(Cl)cc1)c1ccco1	-30	-10	4	6	3	0
O=C(Nc1ccncc1)Nc1ccc(F)c(Cl)c1	8	13	-6	-10	11	1
S=C(Nc1ccc2cn[nH]c2c1)Nc1ccc(Cl)cc1Cl	13*	0	-14	3	12	1
O=C(NNC(=O)c1cc2cc(OC(F)(F)F)ccc2[nH]1)c1ccc(Cl)cc1	14*	-3	3	11	-5	0
COCC(=O)N1C[C@@H](C)[C@H](OC)CN(C)C(=O)c2ccc(NC(=O)C3CCC3)cc2OC[C@@H]1C	.	.	.	.	.	0
Cc1ccc(S(=O)(=O)Nc2ccc3c(c2)CC(=O)N([C@@H](C)CO)C[C@@H](C)[C@@H](CN(C)C)O3)cc1	.	.	.	.	.	0
O=[N+]([O-])c1cccc(-c2ccc(/C=N/NC(=S)Nc3ccccc3)o2)c1	15*	2	-1	-13	3	.
CN1CCN(C(=O)C[C@H]2CC[C@@H]3[C@H](COC[C@H](O)CN3C(=O)Nc3ccc4c(c3)OCO4)O2)CC1	.	.	.	.	.	0
COC(=O)c1ccc(NC(=O)Nc2ccccc2C)cc1	1	2	0	0	-13	0
COc1ccc2c3c([nH]c2c1)[C@@H](CO)N(Cc1nccs1)CC31CCN(C(=O)C2CCOCC2)CC1	.	.	.	.	.	0
FC(F)(F)c1ccccc1NC(=S)Nc1cccc(Cl)c1	14*	2	-1	10	22	0
CCCOC(c1ccccc1)(c1ccccc1)C(Oc1nc(C)cc(C)n1)C(=O)O (stereo unspecified)	0	-40	16	-3	0	0
CC(C)(C)c1ccc(CSc2nnc(-c3ccccn3)n2Cc2ccco2)cc1	20*	-29	-1	-1	9	.
COc1ccc(C)cc1NC(=O)C(Sc1nnc2ccccn12)c1ccccc1 (stereo unspecified)	15*	-36	5	-6	1	.
COc1ccc(S(=O)(=O)N(C)C[C@H]2Oc3ccc(NS(=O)(=O)c4ccc(F)cc4)cc3C(=O)N([C@@H](C)CO)C[C@@H]2C)cc1	.	.	.	.	.	0
CCCCNS(=O)(=O)c1ccc2nc(SCC(=O)Nc3ccccc3Cl)[nH]c2c1	5	-11	-28	-2	-15	0
O=C(C[C@@H]1C[C@H]2c3cc(NC(=O)C4CCC4)ccc3O[C@H]2[C@@H](CO)O1)NCC1CC1	.	.	.	.	.	0
CN(C)C(=S)SCC(=O)Nc1ccc(Cl)cc1Cl	4	-11	-6	-11	-7	1.4*
O=[N+]([O-])c1ccc(NNC(=S)Nc2ccccc2)cc1	-1	2	-1	-12	-8	.
C[C@H]1CN([C@@H](C)CO)C(=O)c2cccc(NC(=O)c3nc4ccccc4s3)c2O[C@@H]1CN(C)Cc1ccc(Cl)c(Cl)c1	.	.	.	.	.	0
COc1ccc(C2CC(=O)c3c(C)nc(N4CCN(c5ccccc5)CC4)nc3C2)cc1 (stereo unspecified)	727*	-6	-2	-14	-2	.
SMILES	GRIN3A LBD mod	FID counter	NS3 helicase inh	EBNA-1 inhibitor	ZTA DNA inh	FGF22 binding
CCN(Cc1ccccc1)S(=O)(=O)c1ccc2c(c1)NC(=O)CC(=O)N2	9	-12	-4	-6	-12	44*
CCCCCCCCCCCCCCCC[n+]1ccc(C(N)=O)cc1	16*	19	-61	-4	-8	.
COCC(=O)N(C)C[C@@H]1Oc2cc(-c3ccc(C#N)cc3)ccc2S(=O)(=O)N([C@H](C)CO)C[C@H]1C	.	.	.	.	.	0
S=C1NC2(CCCCC2)Nc2ccccc21	12*	4	2	-18	0	1
NC(=O)N/N=C\c1cc(Br)ccc1O	-5	-4	-7	6	-18	0
COc1ccc(-c2c(C)n([O-])c3c([n+]2=O)CCCCC3)cc1OC	1	0	3	4	-11	43*
CC1Oc2ccccc2C=C1/C=N/NC(=O)c1ccccc1O (stereo unspecified)	13*	2	1	-6	-9	.
CC(C)NC(=O)NCC[C@@H]1CC[C@@H](NS(=O)(=O)c2ccc(-c3ccccc3)cc2)[C@H](CO)O1	.	.	.	.	.	0
C[C@H]1CN([C@@H](C)CO)C(=O)c2cc(NS(=O)(=O)c3ccc(F)cc3)ccc2O[C@@H]1CN(C)S(=O)(=O)c1cccs1	.	.	.	.	.	0
O=C(N/N=C/C=C/c1ccccc1)c1cccc(Br)c1	0	-9	-3	4	-10	1.4*
O=C(NCc1ccccc1Cl)c1cnccc1C(F)(F)F	12*	0	3	6	-5	0
C[C@@H]1CN([C@@H](C)CO)C(=O)c2cc(/C=C/c3ccccc3)cnc2O[C@H]1CN(C)Cc1ccccc1	.	.	.	.	.	0
CCc1nc2ccc(C(=O)N3CCN(CC)CC3)cc2nc1CC	0	-6	-2	-2	10	43*
COc1ccc(NS(=O)(=O)c2cccs2)c(OC)c1	15*	1	5	-2	3	.
O=C(Nc1ccc(S(=O)(=O)N2CCCC2)cc1)Nc1ccc(F)cc1F	37*	-15	0	6	5	0
c1csc(C2Nc3ccccc3-c3nc4ccccc4n32)c1 (stereo unspecified)	24*	0	16	8	-5	.
O=C1Nc2ccccc2/C1=C\C(=O)c1ccccc1	2	4	-15	-6	-3	0
COc1cc(/C=C/c2ccc3cccc([N+](=O)[O-])c3n2)ccc1OCC(=O)O	2	-11	16	-1	16	0
CCCCN(C)CCNC(=S)Nc1ccc2nc(N3CCN(CC)CC3)cc(C)c2c1	0	46*	-7	-1	-5	0
O=[N+]([O-])c1cccc2c(Cl)ccnc12	0	-5	-2	3	13	0
C[C@@H]1CCCCO[C@@H](CN(C)S(=O)(=O)c2ccc(Cl)cc2)[C@@H](C)CN([C@@H](C)CO)C(=O)c2cc(NC(=O)c3ccncc3)ccc2O1	.	.	.	.	.	0
O=C(Nc1ccccc1)c1nc[nH]c1C(=O)NCCCCCCNC(=O)c1[nH]cnc1C(=O)Nc1ccccc1	14*	.	.	.	.	0
